The source of these data is ChEMBL document CHEMBL3616442, “Unconventional Knoevenagel-type indoles: Synthesis and cell-based studies for the identification of pro-apoptotic agents” (Eur J Med Chem, 2015).

The test system of one assay is MT4. The assay can be described thus: Antiproliferative activity against human MT4 cells after 96 hrs by MTT assay. The assay is classed as functional, cell-based. Conditions: MT4, 96 h. Summed up: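 Exponentially growing MT-4 cells (CD4+ human T-cells carrying integrated HTLV-1 genome), seeded at 1×10^5 cells/mL in RPMI-1640 with 10% FCS and antibiotics. Serial dilutions of compound (DMSO stock 100 mM, diluted in medium), 37 °C, 5% CO₂, 96 h. Viability read by MTT. 50% inhibition versus untreated controls by linear regression. Mean ± SD of three independent determinations.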

Assay [1] relates to K562. The assay can be described thus: Induction of apoptosis in human K562 cells by propidium iodide staining based flow cytometric analysis. The assay is classed as functional. Put shortly:
(§1)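 After treatment, cells harvested, fixed in ice-cold 70% ethanol at 4 °C, stained 30 min at 37 °C in the dark with 100 µg/mL propidium iodide plus 10 µg/mL RNase A; 10,000 gated cells analysed at 488 nm with debris excluded; apoptosis followed over time; mean ± S.E.M. of three independent experiments run in triplicate.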
In general terms: In flow cytometry, cells or beads pass a laser one at a time.

Assay [2] concerns MCF7. Description: Induction of cell cycle arrest in human MCF7 cells assessed as accumulation at G2/M phase after 18 hrs by propidium iodide staining based flow cytometric analysis. The assay is classed as functional. Summed up: (§2)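 Propidium iodide/RNase A flow cytometry of ethanol-fixed cells, 10,000 gated events at 488 nm; G2/M fraction measured after 18 h treatment (HL-60, MCF-7) or 24 h (K562); mean ± S.E.M. of three independent experiments.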

The test system of assay [3] is HL-60. Description: Induction of apoptosis in human HL60 cells by propidium iodide staining based flow cytometric analysis. In kind it is functional. Put shortly: as §1
For another assay, the target named is Tubulin (Homo sapiens) (UniProt P68371+Q9H4B7+P0DPH7+P68366+Q13509+Q71U36+P04350+Q3ZCM7+P07437+P68363+Q9BQE3+Q6PEY2+Q13885+Q9BVA1+Q9BUF5). Description: Induction of Tubulin depolymerization in human MCF7 cells by immunofluorescence analysis. In kind it is cell-based. Put shortly: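 MCF-7 cells grown and treated on chamber slides, fixed in ice-cold 100% methanol, washed in PBS with 0.1% Triton X-100, blocked 30 min in 5% BSA, then mouse anti-tubulin for 1 h and Alexa 488 secondary for 1 h; DNA counterstained with 0.2 μg/mL propidium iodide for 2 min. Paclitaxel and PBOX-15 served as tubulin controls.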

Assay [4] concerns MCF7. Description: Antiproliferative activity against human MCF7 cells after 3 days incubation by alamar blue method. In kind it is functional. The settings on record: for GI50: MCF7, 72 h. Summed up: (§3)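 HL-60 and K562 grown in RPMI 1640, MCF-7 in DMEM, each with 10% FCS, penicillin G and streptomycin. Seeded at 4x10⁴ (HL-60, K562) or 2x10⁴ (MCF-7) cells per well with serial compound dilutions, incubated 3 days at 37 °C. Alamar blue added for 3 h at 37 °C in the dark, fluorescence read at ex 544/em 590 nm. IC50 versus untreated controls by linear regression.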

Assay [5] has as its system MCF7. The assay can be described thus: Induction of apoptosis in human MCF7 cells by propidium iodide staining based flow cytometric analysis. The assay is classed as functional. Put shortly: as §1
Assay [6] concerns HL-60. Description: Antiproliferative activity against human HL60 cells after 3 days incubation by alamar blue method. In kind it is functional. The settings on record: for GI50: HL-60, 72 h. Summed up: as §3
The next assay has as its system Nucleic Acid. Description: Induction of DNA intercalation of plasmid pQE30 DNA at 0.01 to 1 mM by electrophoretic mobility assay. In kind it is nucleic-acid assay. The settings on record: Escherichia coli. Summed up: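 Compound dissolved in methanol and incubated with double-strand plasmid pQE-30 DNA for 10 min at 37 °C; gel loading buffer added and samples run on 0.7% agarose to separate closed circular and supercoiled forms.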

Assay [7] has as its system HL-60. Description: Induction of cell cycle arrest in human HL60 cells assessed as accumulation at G2/M phase after 18 hrs by propidium iodide staining based flow cytometric analysis. In kind it is functional. Put shortly: as §2
Assay [8] relates to K562. The assay can be described thus: Induction of cell cycle arrest in human K562 cells assessed as accumulation at G2/M phase after 24 hrs by propidium iodide staining based flow cytometric analysis. In kind it is functional. Put shortly:
as §2

The subject of assay [9] is K562. The assay can be described thus: Antiproliferative activity against human K562 cells after 3 days incubation by alamar blue method. The assay is classed as functional. Conditions: for GI50: K562, 72 h. Summed up:
as §3
For orientation: The colour change of resazurin is a common sign of viable cells or microbes.

Assay [10] in a line: Cytotoxicity against human SKMES1 cells after 96 hrs by MTT assay. In kind it is functional, cell-based. The settings on record: SK-MES-1, 96 h. Summed up:
(§4)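 ATCC cell lines, mycoplasma-free by Hoechst staining. Haematological lines in RPMI-1640, solid-tumour and normal fibroblast lines in their own media, all with 10% FCS and antibiotics, at 37 °C in 5% CO₂. Compounds added as serial dilutions from a 100 mM DMSO stock diluted in medium. Viability by MTT after 96 h at 37 °C. Mean ± SD of three independent determinations.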

The subject of a further assay is SK-MEL-28. The assay can be described thus: Cytotoxicity against human SK-MEL-28 cells after 96 hrs by MTT assay. The assay is classed as functional, cell-based. The settings on record: SK-MEL-28, 96 h. Summed up: as §4
The subject of another assay is CCRF-SB. The assay can be described thus: Cytotoxicity against human CCRF-SB cells after 96 hrs by MTT assay. In kind it is functional, cell-based. Summed up: as §4
Background: Tetrazolium assays rely on reduction of a dye to a coloured formazan, in cell work by metabolically active cells.

Assay [11] has as its system MCF7. Description: Cytotoxicity against human MCF7 cells after 96 hrs by MTT assay. Conditions: MCF7, 96 h. The assay is classed as functional, cell-based. Put shortly:
as §4

The subject of the next assay is HepG2. Description: Cytotoxicity against human HepG2 cells after 96 hrs by MTT assay. The settings on record: HepG2, 96 h. The assay is classed as functional, cell-based. Put shortly:
as §4

A further assay concerns DU-145. The assay can be described thus: Cytotoxicity against human DU145 cells after 96 hrs by MTT assay. In kind it is functional, cell-based. The settings on record: DU-145, 96 h. Summed up: as §4
A further assay deals with MRC5. Description: Cytotoxicity against human MRC5 cells after 96 hrs by MTT assay. In kind it is cell-based. The settings on record: MRC5, 96 h. Summed up: as §4
Another assay has as its system WIL2-NS. The assay can be described thus: Cytotoxicity against human WIL2-NS cells after 96 hrs by MTT assay. In kind it is functional, cell-based. Put shortly: as §4
In the next assay the test system is CCRF-CEM. Description: Cytotoxicity against human CCRF-CEM cells after 96 hrs by MTT assay. In kind it is functional, cell-based. Summed up:
as §4

Assay [12] can be described thus: Cytotoxicity against human CRL7065 cells after 96 hrs by MTT assay. In kind it is cell-based. The settings on record: CRL-7065, 96 h. Put shortly:
as §4

The source made the active and inactive calls. No cut-off for these calls is given here.

A word on the EC50: it is the concentration giving half of the maximal effect. A lower EC50 goes with greater potency. By GI50 is commonly meant the concentration giving 50% growth inhibition. The low end stands for greater sensitivity of the cells, the high end for lower sensitivity of the cells. Take `CS(=O)(=O)/C(C#N)=C/c1c(-c2ccccc2)[nH]c2ccccc12`: in the assay on MT4, the response was half-maximal at 0.3 µM (EC50). Besides, the Activity in the assay with K562 [1] was 47.5%; in the assay on K562 [1] (TDE = time-dependent effect) it was “tde”; in the assay on MCF7 [2], 41.3%; in the assay with HL-60 [3] (TDE = time-dependent effect), “tde”; in the assay with MCF7 [4], “Dose-dependent effect”; in the assay on MCF7 [5] it was 28.4%. Besides, the Activity result is “tde” in the assay on MCF7 [5] (TDE = time-dependent effect); “Dose-dependent effect” with HL-60 [6]; 39.7% in the assay on HL-60 [7]; 46.8% in the assay with K562 [8]; “Dose-dependent effect” in the assay with K562 [9]. The result on Tubulin (Homo sapiens) was Active. Besides, the GI50 with MCF7 [4] is more than 10 µM; with HL-60 [6] it was 1.32 µM; with K562 [9], more than 10 µM. In the assay with Nucleic Acid, the outcome was inactive.
Regarding `N#C/C(=C\c1c(-c2ccccc2)[nH]c2ccccc12)C(=O)c1cccs1`, the EC50 came out at 0.4 µM with MT4; 4 µM in assay [10]; 28 µM in the assay with SK-MEL-28; 0.6 µM in the assay with CCRF-SB; 29 µM with MCF7 [11]; 25 µM with HepG2. The EC50 stood at 11 µM with DU-145; 20 µM with MRC5; 6.4 µM with WIL2-NS; 1.2 µM in the assay on CCRF-CEM; 45 µM in assay [12]. Further, the Activity entry is “tde” in the assay with K562 [1] (TDE = time-dependent effect); 61.3% in the assay with HL-60 [3]; “tde” in the assay on HL-60 [3] (TDE = time-dependent effect); “Dose-dependent effect” with MCF7 [4]; 34.1% with MCF7 [5]; “tde” with MCF7 [5] (TDE = time-dependent effect). Further, the Activity entry in the assay on HL-60 [6] and in the assay with K562 [9] was “Dose-dependent effect” each time. In addition, the GI50 in the assay with MCF7 [4] was more than 10 µM; in the assay on HL-60 [6] it was 2.11 µM; with K562 [9] it was more than 10 µM.
With `CC(=O)OC1=C(c2cccc3ccccc23)Oc2cc3ccccc3cc2-n2cccc21`, the outcome at Tubulin (Homo sapiens) was Active.
